Hits are enriched below; roughly 2.3% of the tested compounds scored in any of these assays.
MT stabilize HCS = stabilizes microtubules in HeLa cells; AID 2205; HeLa tubulin immunostaining HCS, 24 h; share of cells brighter than vehicle mean+2SD; % tubulin-high responders, % at 10 µM; 0.83% of 200,000 active;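 active = plate Z-score above 3 for both tubulin-high and condensed-nucleus cell shares, with cell loss under 80%, at 10 µM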;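 note: anti alpha tubulin signal scored within the nucleus-defined area of each cell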
Insulin prom up = MIN6 insulin promoter up-regulation; z-score at 5 µM; MIN6 insulin promoter-GFP reporter, high-content imaging; stronger effect = higher value; 0.3% of 190,000 active;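 active = z-score above 3 at 5 µM with at least 500 cells counted in the well; inconclusive = wells under 500 cells, flagged as cytotoxic or low count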
bCat nuc transl = beta-catenin nuclear translocation modulation; HeLa beta-catenin nuclear translocation, immunofluorescence imaging; AID 1665; nuclear translocation activity, % at 5 µM; 0.3% of 190,000 active;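 active = nuclear translocation activity above 50% at 5 µM, with a well cell count of 50 or more; inconclusive = wells under 50 cells across six images, flagged as toxic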;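 note: per-cell ratio of nuclear to cytoplasmic median beta-catenin stain intensity; plate controls were DMSO negative control for no effect and GSK-3 inhibitor IX positive control for full effect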
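Technique: fluorescence imaging of beta-catenin antibody stain plus DAPI / Material: human HeLa cell line / Incubation: compound treatment 24 h, 37°C, 5% CO2 / Read-out basis: % activation of per-cell nuclear versus cytoplasmic median beta-catenin signal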
Autophagy mod = modulators of autophagy | MEF GFP-LC3 puncta imaging; test concentration mostly 10 µM | calls only at 10 µM (by protocol) | 0.98% of 190,000 active | AID 463193;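 active = percentage of spot-positive cells more than 3 SD above its plate mean, without a fluorescence outlier flag or 80% toxicity; inconclusive = no clear call, values can overlap the other calls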;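 note: spot-positive cell cutoff set from DMSO-treated cells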
Dynein transport = blocks dynein driven cargo transport along microtubules; 3617.4 mouse cells, GR-EGFP nuclear translocation imaging; test concentration mostly 20 µM; stimulated with dexamethasone, 1 µM; stronger effect = lower value; z-score, hits read low; 0.47% of 220,000 active;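 active = plate z-score of nuclear minus cytoplasmic receptor signal below a set negative limit, without overly bright fluorescence or cell loss, cut at about -3.5 in these data, passing the limit was not always enough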;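 note: z-score of nuclear minus cytoplasmic ring GR-EGFP intensity difference per well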
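Buffer or medium – tet-free medium with charcoal-stripped serum · Signal – automated 10x imaging of fixed Hoechst-stained cells · Also added – dexamethasone agonist, 1.0 µM final, for 30 min · Incubation – induction 48 h, compound 1 h, agonist 30 min · Read-out – GR-EGFP nuclear translocation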
Dynein inh conf = dynein cargo transport inhibition, confirmation | calls only at 20 µM | 3617.4 GR-EGFP nuclear translocation imaging, dexamethasone-induced | 69% of 1,000 active | shares compounds with Dynein transport;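 active = inhibition of receptor movement into the nucleus at or above a set limit in both runs, with normal cell brightness and cell count; inconclusive = limit reached in only one run, brightness and count normal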;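 note: dexamethasone at 1 µM final in well for 30 min; nuclear minus cytoplasmic GR-EGFP mean intensity difference in channel 2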
Active calls of the source: *; i = inactive; ? = inconclusive; . = no result shown; + = active, no number.

SMILES	MT stabilize HCS	Insulin prom up	bCat nuc transl	Autophagy mod	Dynein transport	Dynein inh conf
CC1=CC(=O)C(C(C)C)=CC1=NC(=O)c1ccc(C)cc1	2.7	-0.2	-1.5	i	-4.93*	?
O=S(=O)(NC(=S)NC1CCCCC1)c1ccc(Br)cc1	1.2	0.59	-0.7	i	-0.559	.
O=C(c1cccs1)n1nc(-c2ccccc2)nc1NCc1ccco1	2.7	.	-2.2	i	-5.64*	i
CCOc1cc(/C=C\[N+](=O)[O-])ccc1OCC(=O)N1CCOCC1	2.7	0.87	1.1	i	-5.67*	+
CCOC(=O)c1c(-c2ccc(C)o2)csc1NC(=O)CSc1nncs1	1.8	-1.74	-1.3	i	-3.98*	i
CCc1sc(C(C2C(=O)CC(C)(C)CC2=O)C2C(=O)CC(C)(C)CC2=O)cc1[N+](=O)[O-]	2.3	0.72	1.6	i	-5.2*	i
C/C(CC(=O)NCCN1CCOCC1)=N\NC(=O)c1ccncc1	.	-0.08	-0.7	.	-0.155	.
CN(C)CCCn1c(SCC(=O)N2c3ccccc3Sc3ccccc32)nc2ccccc2c1=O	19.1	-0.3	0.2	i	-4.19*	i
C/C(CC1CC(C)OC1=O)=N\NC(N)=S (centres undefined)	3.8	1.24	-0.9	i	0.487	.
N#Cc1ccccc1NC(=O)C1SC(=Nc2ccccc2)C(C(=O)Nc2ccc(Cl)cc2)=C1N (centres undefined)	3.5	-5.91	-1.6	i	0.637	.
O=C(Cn1c(=O)oc2cc(S(=O)(=O)NCc3ccccc3)ccc21)N1CCCC1	.	-0.35	0.9	.	-5.21*	i
CCOC(=O)C/C(N)=N/N(C)c1ncc(C(F)(F)F)cc1Cl	1.7	0.37	-3.4	i	0.0319	.
COc1ccc(CC(=O)NNS(=O)(=O)c2ccccc2)cc1OC	1.5	0.35	-0.8	i	-0.102	.
O=C(N/N=C/c1ccc(N2CCCCC2)o1)c1ccccc1	2.0	0.02	-4.9	i	-3.77*	i
O=C1C=CC(=O)N1c1ccc(O)cc1	.	0.11	1.0	.	-4.05	i
CN(C)C(CNC(=S)Nc1cccc(Cl)c1)c1cccnc1 (centres undefined)	1.9	-0.33	-1.3	i	-0.61	.
Cc1nnc(NC(=O)c2sc3nc(-c4cccs4)cc(C(F)(F)F)c3c2N)s1	4.7	.	3.0	+	-6.12	i
CC(=O)NCc1ccc(C(=O)CCl)s1	4.0	0.48	0.4	i	-4.98*	+
O=C(CN1CCN(S(=O)(=O)c2ccccc2F)CC1)Nc1ccccc1C(=O)c1ccccc1	6.2	-0.71	-4.7	i	-0.738	.
O=C(Cn1nc(C(F)F)cc1C(F)F)NNC(=S)Nc1ccc([N+](=O)[O-])cc1	1.4	-0.12	-3.6	i	-0.761	.
CCN1/C(=C/C=C/c2oc3ccc4ccccc4c3[n+]2CC)Oc2ccc3ccccc3c21	80.4*	.	.	?	-7.1*	+
Cc1ccc(N(CCC#N)C(=O)CCl)cc1C	4.2	0.47	3.6	i	-4.39*	+
COc1ccccc1NS(=O)(=O)c1cccc(C(=O)NN=C2CCCCCC2)c1	2.6	.	1.5	i	-0.756	.
COC(=O)C(=Cc1ccccc1[N+](=O)[O-])C(=O)OC	.	-0.59	6.2	.	-5.37*	+
CCSc1nnc(-c2sc3nnc(-c4ccccc4)c(-c4ccccc4)c3c2N)o1	1.8	.	.	?	-7.42	i
SMILES	MT stabilize HCS	Insulin prom up	bCat nuc transl	Autophagy mod	Dynein transport	Dynein inh conf
Cc1cc(C)c2c(N)c(C(=O)Nc3nccs3)sc2n1	3.3	0.53	-3.9	i	-0.268	.
Cc1ccc2[nH]c(=O)c(CN(CCCO)S(=O)(=O)c3c(C)ccc4nsnc34)cc2c1	2.9	0.46	0.1	i	-5.94*	i
CC1(C)Cc2nc3sc4c(SCC(=O)O)ncnc4c3cc2CO1	.	0.33	0.2	.	-0.728	.
Cc1occc1-c1nnc(SCC(=O)N2CCc3ccccc32)o1	3.3	0.2	.	i	-4.01*	i
CCSC1=C(C#N)C(c2ccc(C)s2)CC(=O)N1 (centres undefined)	2.9	0.14	0.5	i	-0.947	.
CN1CCN(C2=C(Cl)C(=O)N(c3ccc(Cl)c(Cl)c3)C2=O)CC1	4.4	0.26	-5.1	i	-4.58*	?
COc1ccc(N2CCN(C(=O)Cn3cnc4c(cnn4-c4ccccc4)c3=O)CC2)cc1	1.8	-0.98	-1.2	i	1.54	.
CC1=CC(=Nc2c(C)n(C)n(-c3ccccc3)c2=O)C=CC1=O	.	0.01	0.6	.	-3.67*	+
Nc1nnn(CC(=O)N/N=C/c2cn[nH]c2-c2ccccc2)n1	.	0.09	-0.9	.	0.616	.
CCc1cc2c(CN3CCN(C)CC3)cc(=O)oc2cc1O	4.4	-0.57	-5.0	i	0.0446	.
COc1cccc(N=Nc2c(N)[nH][nH]c2=O)c1	2.5	0.38	-1.6	i	-0.515	.
CCOC(=O)CC1C(=O)NCCN1c1nc2ccc(C)cn2c(=O)c1/C=C1\SC(=S)N(CC(C)C)C1=O (centres undefined)	.	.	23.6	.	-4.24	i
O=C(O)/C=C/C(=O)Nc1ccc(N2CCOCC2)nc1N1CCOCC1	.	-1.64	0.2	.	-1.68	.
O=C(NCc1ccccn1)c1coc(=O)c(Br)c1	3.9	0.21	0.5	i	-4.12*	i
COC(C[C@@H](O)C[C@H](O)[C@@H](C)OCc1ccccc1)OC	.	-0.68	-1.7	.	0.435	.
Cn1ncc(S(=O)(=O)Cc2ccccc2)c(Cl)c1=O	.	0.6	-2.2	.	-5.21*	+
CCOC(=O)CSC1=NC(=O)/C(=C\c2ccc(Cl)cc2)S1	1.2	0.86	-3.8	i	-4.05*	i
COC(=O)Nc1ccc(S(=O)(=O)N2CCCc3cccc(O)c32)cc1	2.4	0.54	-0.4	i	-0.888	.
O=C(NC1CCCCCC1)c1c2c(nc3ccccc13)CCN(Cc1ccccc1)C2	3.2	-0.6	-3.0	i	-0.254	.
CS(=O)(=O)c1ccc(S(=O)CC(=O)OCc2ccccc2)c([N+](=O)[O-])c1 (centres undefined)	4.2	-0.03	1.9	i	-5.57	+
O=c1c(Cl)c(Cl)cnn1Cc1nnc(-c2ccccc2Br)o1	2.8	?	-2.5	i	-5.6*	+
Cc1cc(=O)oc2cc(OCC3CC(c4ccccc4)=NO3)ccc12 (centres undefined)	31.6	.	-8.0	i	-0.749	.
COc1ccc2[nH]c(=O)c(CN(Cc3cccnc3)Cc3nnnn3CC3CCCO3)cc2c1 (centres undefined)	.	-0.27	-1.0	.	-0.0436	.
CCOC(=O)/C(=C\c1cn(C)c2ccccc12)[N+](=O)[O-]	2.5	0.08	-1.7	i	-3.71*	+
Cc1ccc(-c2cn3nc(-c4ccccc4)c(-c4ccccc4)nc3n2)cc1	.	.	-1.3	.	-4.63	+
O=C(NC1CCCCC1)Oc1cccc2ccccc12	1.9	-0.67	-2.0	i	-0.628	.

From PubChem BioAssay
